Measured values: ChEMBL document CHEMBL3758103, “Anti-herpetic and anti-dengue activity of abietane ferruginol analogues synthesized from (+)-dehydroabietylamine” (Eur J Med Chem, 2016)
≈ marks a conversion by molar mass, not a printed value. Calls of active or inactive are those of the source. No cut-off for these calls is given here.

Assays:
dengue virus type 2 [1] = test: Antiviral activity against DENV-2 New guinea infected in African green monkey Vero cells assessed as inhibition of virus-induced cytopathic effect after 3 days by crystal violet staining based inverted microscopic analysis relative to control; type: functional, organism-based
dengue virus type 2 [2] = test: Antiviral activity against DENV-2 New guinea infected in African green monkey Vero cells assessed as maximal non toxic concentration causing inhibition of virus-induced cytopathic effect after 3 days by crystal violet staining based inverted microscopic analysis; type: functional
dengue virus type 2 [3] = test: Antiviral activity against DENV-2 New guinea infected in African green monkey Vero cells assessed as reduction in plaque formation administered post viral infection after 8 days by crystal violet staining technique; type: functional, organism-based; settings: 192 h
Outline: (§1)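 Plaque reduction on Vero monolayers (2.5 × 10^4 cells/well) infected with 100 PFU/well. Pre-infection arm: virus–compound mixture added for 1 h at 37 °C, PBS wash, then CMC overlay. Post-infection arm: virus adsorbed 1 h, washed, then compound given in CMC. CMC was 1% for HHV-1, 0.75% for HHV-2 and 2% for DENV-2. Plates ran 72 h (HHV) or 8 days (DENV-2) before crystal violet staining. EC50 came from linear regression over ≥4 dilutions in quadruplicate.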

Human alphaherpesvirus 1 [4] = test: Antiviral activity against HHV1 CDC Atlanta infected in African green monkey Vero cells assessed as reduction of viral titer at maximal non-toxic concentration after 48 hrs by crystal violet staining assay relative to control; type: functional
Outline: (§2)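 End-point titration on Vero monolayers (2.0 × 10^4 cells/well, ≥80% confluent) with 10 TCID50 virus. Virus–compound mixtures (6.25–50 μg/mL) in DMEM/2% FBS with CMC (1% for HHV-1, 0.5% for HHV-2) were held 15 min at room temperature. Incubation was 48 h (HHV-1) or 72 h (HHV-2) at 37 °C, then formaldehyde/crystal violet staining and plaque counting. Read-out is the viral titer reduction factor. Two experiments in quadruplicate.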

Human alphaherpesvirus 1 [5] = test: Antiviral activity against HHV-1 CDC Atlanta infected in African green monkey Vero cells assessed as maximal non toxic concentration causing reduction of viral titer after 48 hrs by crystal violet staining assay; type: functional; outline: as §2
Human alphaherpesvirus 2 [6] = test: Antiviral activity against HHV-2 VR-734-G infected in African green monkey Vero cells assessed as reduction of viral titer at maximal non-toxic concentration after 72 hrs by crystal violet staining assay relative to control; type: functional; outline: as §2
Human alphaherpesvirus 2 [7] = test: Antiviral activity against HHV-2 VR-734-G infected in African green monkey Vero cells assessed as maximal non toxic concentration causing reduction of viral titer after 72 hrs by crystal violet staining assay; type: functional; outline: as §2
HeLa [8] = test: Cytotoxicity against human HeLa cells assessed as cell growth inhibition after 48 hrs by MTT assay; type: functional, cell-based
Outline: (§3)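 MTT assay. Vero and HeLa cells plated at 2.0 × 10^4/well and preincubated 24 h; Jurkat and U937 plated at 3.0 × 10^4/well. Compounds were applied 48 h at 37 °C, 5% CO2, with 0.05% DMSO. Absorbance read at 570 nm and IC50 taken by linear regression. Values are the geometric mean of two experiments in quadruplicate.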

HeLa [9] = test: Selectivity index, ratio of IC50 for African green monkey Vero cells to IC50 for human HeLa cells; type: functional
Outline: (§4)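 SI calculated as Vero IC50 divided by HeLa, Jurkat or U937 IC50, all from the 48 h MTT assay.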

Jurkat [10] = test: Cytotoxicity against human Jurkat cells assessed as cell growth inhibition after 48 hrs by MTT assay; type: functional, cell-based; outline: as §3
Jurkat [11] = test: Selectivity index, ratio of IC50 for African green monkey Vero cells to IC50 for human Jurkat cells; type: functional; outline: as §4
[12] = Cytotoxicity against human U937 cells assessed as cell growth inhibition after 48 hrs by MTT assay; type: functional, cell-based; settings: U-937, 48 h; outline: as §3
Vero [13] = test: Selectivity index, ratio of IC50 for African green monkey Vero cells to IC50 for human U937 cells; type: functional; outline: as §4
Vero [14] = test: Cytotoxicity against African green monkey Vero cells assessed as cell growth inhibition after 48 hrs by MTT assay; type: cell-based; settings: Chlorocebus sabaeus; outline: as §3
Vero [15] = test: Cytotoxicity against African green monkey Vero cells assessed as inhibition of cell proliferation after 72 hrs; type: cell-based; settings: Chlorocebus sabaeus
Vero [16] = test: Cytotoxicity against African green monkey Vero cells assessed as inhibition of cell proliferation after 8 days; type: cell-based; settings: Chlorocebus sabaeus, 192 h
Human alphaherpesvirus 1 [17] = test: Antiviral activity against HHV-1 CDC Atlanta infected in African green monkey Vero cells assessed as reduction in plaque formation administered simultaneously with virus for 1 hr measured after 72 hrs by crystal violet staining technique; type: functional, organism-based; outline: as §1
Human alphaherpesvirus 2 [18] = test: Antiviral activity against HHV-2 VR-734-G infected in African green monkey Vero cells assessed as reduction in plaque formation administered simultaneously with virus for 1 hr measured after 72 hrs by crystal violet staining technique; type: functional, organism-based; outline: as §1
dengue virus type 2 [19] = test: Antiviral activity against DENV-2 New guinea infected in African green monkey Vero cells assessed as reduction in plaque formation administered simultaneously with virus for 1 hr measured after 8 days by crystal violet staining technique; type: functional, organism-based; outline: as §1
Human alphaherpesvirus 1 [20] = test: Antiviral activity against HHV-1 CDC Atlanta infected in African green monkey Vero cells assessed as reduction in plaque formation administered post viral infection after 72 hrs by crystal violet staining technique; type: functional, organism-based; outline: as §1
Human alphaherpesvirus 2 [21] = test: Antiviral activity against HHV-2 VR-734-G infected in African green monkey Vero cells assessed as reduction in plaque formation administered post viral infection after 72 hrs by crystal violet staining technique; type: functional, organism-based; settings: Human alphaherpesvirus 2, VR-734-G; outline: as §1
[22] = Selectivity index, ratio of IC50 for African green monkey vero cells to EC50 for HHV-1 compound administered post viral infection
Outline: (§5)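 Antiviral SI calculated as Vero IC50 divided by the post-infection plaque-reduction EC50 for each virus on Vero cells.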

[23] = Selectivity index, ratio of IC50 for African green monkey vero cells to EC50 for HHV-2 compound administered post viral infection; outline: as §5
[24] = Selectivity index, ratio of IC50 for African green monkey vero cells to EC50 for DENV-2 compound administered post viral infection; outline: as §5
Human alphaherpesvirus 2 [25] = test: Antiviral activity against HHV-2 VR-734-G infected in African green monkey Vero cells assessed as viral plaque size reduction at 20.8 uM after 72 hrs by crystal violet staining based inverted microscopic analysis relative to control; type: functional; set-up: scale not given: the % may be the effect or the level left
Outline: (§6)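 Vero cells (2.5 × 10^4/well) infected with 100 PFU/well, with compound in CMC added 2 h after infection. Incubation was 72 h for HHV strains and 8 days for DENV-2, then formaldehyde/crystal violet staining. Twenty plaques per concentration per well were imaged and their areas […] measured against mock-treated controls. Two experiments in duplicate.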

Trichophyton rubrum = test: Antifungal activity against Trichophyton rubrum ATCC 28188 assessed as microbial growth inhibition after 6 days by microdilution assay; type: functional; settings: ATCC 28188, 144 h
Outline: (§7)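 Broth microdilution under CLSI M38-A with modifications, in duplicate, at final compound concentrations of 50–3.125 μg/mL. […] Values are the geometric mean of duplicate tests in three assays. Assay DMSO was 0.05%.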

[26] = system: Trichophyton mentagrophytes; test: Antifungal activity against Trichophyton mentagrophytes ATCC 24198 assessed as microbial growth inhibition after 6 days by microdilution assay; type: functional; settings: ATCC 24198, 144 h; outline: as §7
Fusarium oxysporum = test: Antifungal activity against Fusarium oxysporum ATCC 48112 assessed as microbial growth inhibition after 48 hrs by microdilution assay; type: functional, organism-based; outline: as §7
Aspergillus fumigatus = test: Antifungal activity against Aspergillus fumigatus ATCC 204305 assessed as microbial growth inhibition by microdilution assay; type: functional, organism-based; outline: as §7
Aspergillus flavus = test: Antifungal activity against Aspergillus flavus ATCC 204304 assessed as microbial growth inhibition by microdilution assay; type: functional, organism-based; outline: as §7
Aspergillus terreus = test: Antifungal activity against Aspergillus terreus CDC 317 assessed as microbial growth inhibition by microdilution assay; type: functional, organism-based; outline: as §7
Candida albicans = test: Antifungal activity against Candida albicans […] assessed as microbial growth inhibition after 24 hrs by microdilution assay; type: functional, organism-based
Outline: (§8)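 Yeast microdilution by the AFST-EUCAST method at an inoculum of 1–5 × 10^5 CFU/mL, final compound concentrations 50–3.125 μg/mL, in duplicate. MIC is the lowest concentration giving 90% growth reduction after 24 h at 35 °C. Untreated inoculum served as negative control. Values are the geometric mean of duplicate tests in three assays.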

Candida parapsilosis = test: Antifungal activity against Candida parapsilosis ATCC 22019 assessed as microbial growth inhibition after 24 hrs by microdilution assay; type: functional, organism-based; outline: as §8
Candida tropicalis = test: Antifungal activity against Candida tropicalis ATCC 200956 assessed as microbial growth inhibition after 24 hrs by microdilution assay; type: functional, organism-based; outline: as §8
Human alphaherpesvirus 1 [27] = test: Antiviral activity against HHV-1 CDC Atlanta infected in African green monkey Vero cells assessed as viral plaque size reduction at 29 uM after 72 hrs by crystal violet staining based inverted microscopic analysis relative to control; type: functional; set-up: scale not given: the % may be the effect or the level left; outline: as §6
dengue virus type 2 [28] = test: Antiviral activity against DENV-2 New guinea infected in African green monkey Vero cells assessed as viral plaque size reduction at 3.6 uM after 8 days by crystal violet staining based inverted microscopic analysis relative to control; type: functional; set-up: scale not given: the % may be the effect or the level left; outline: as §6
Human alphaherpesvirus 1 [29] = test: Antiviral activity against acyclovir-resistant HHV-1 29R infected in African green monkey Vero cells assessed as viral plaque size reduction at 29 uM after 72 hrs by crystal violet staining based inverted microscopic analysis relative to control; type: functional; set-up: scale not given: the % may be the effect or the level left; outline: as §6

Row | Compound | Activity (dengue virus type 2 [1]) | EC50 (dengue virus type 2 [3]) | fold change (FC) (Human alphaherpesvirus 1 [4]) | MNTD (Human alphaherpesvirus 1 [5]) | fold change (FC) (Human alphaherpesvirus 2 [6]) | MNTD (Human alphaherpesvirus 2 [7]) | IC50 (HeLa [8]) | IC50 (Jurkat [10]) | IC50 [12] | IC50 (Vero [15]) | IC50 (Vero [16]) | EC50 (Human alphaherpesvirus 1 [17]) | EC50 (Human alphaherpesvirus 2 [18]) | EC50 (dengue virus type 2 [19]) | EC50 (Human alphaherpesvirus 2 [21]) | Ratio IC50/EC50 [23] | Ratio IC50/EC50 [24] | Activity (Fusarium oxysporum) | Activity (Aspergillus fumigatus) | Activity (Aspergillus flavus) | further results
1 | NC(=O)c1ncn([C@@H]2O[C@H](CO)[C@@H](O)[C@H]2O)n1 [RIBAVIRIN] | Active | 13.5 µM |  |  |  |  |  |  |  |  |  |  |  |  |  |  |  |  |  |  | MNTD (dengue virus type 2 [2]): 123 µM
2 | CC(C)c1cc2c(cc1O)[C@@]1(C)CCC[C@@](C)(C=O)[C@@H]1CC2 [18-OXOFERRUGINOL] | Active | 5 µM | inactive | inactive | 1000 | 41.7 µM | 60 µM | 21.6 µM | 33.2 µM | 97.8 µM | 52.2 µM | Not Active | Not Active | Not Active | 16.6 µM | 5.9 | 10.4 | inactive | inactive | inactive | Ratio IC50 (HeLa [9]): 1.5; Ratio IC50 (Jurkat [11]): 4.2; Ratio IC50 (Vero [13]): 2.7; IC50 (Vero [14]): 90.8 µM; EC50 (Human alphaherpesvirus 1 [20]; Human alphaherpesvirus 1, CDC Atlanta, Vero, 72 h, read-out: EC50): 19.6 µM; Ratio IC50/EC50 [22]: 4.9; Activity (Human alphaherpesvirus 2 [25]): 68.2%; MIC80 (Trichophyton rubrum): 41.7 µM (≈ 12.5 µg/mL); MIC80 [26]: 83.3 µM (≈ 25 µg/mL); Activity (Aspergillus terreus): inactive; Activity (Candida albicans): inactive; Activity (Candida parapsilosis): inactive; Activity (Candida tropicalis): inactive
3 | CC(C)c1cc2c(cc1O)[C@@]1(C)CCC[C@@](C)(CN3C(=O)c4ccccc4C3=O)[C@@H]1CC2 | Active | 1.4 µM | 100 | 14.5 µM | 1000 | 29 µM | > 50 µM | > 50 µM | > 50 µM | 191 µM | 80.8 µM | Not Active | Not Active | Not Active | 19.2 µM | 10 | 57.7 | inactive | inactive | inactive | EC50 (Human alphaherpesvirus 1 [20]; vero): Not Active; Activity (Human alphaherpesvirus 1 [27]): 93.7%; Activity (dengue virus type 2 [28]): 77.9%; Activity (Human alphaherpesvirus 1 [29]): 87.1%; Activity (Aspergillus terreus): inactive; Activity (Candida albicans): inactive; Activity (Candida parapsilosis): inactive; Activity (Candida tropicalis): inactive
